These results are taken from ChEMBL document CHEMBL3868603, “Synthesis and evaluation of naphthyl bearing 1,2,3-triazole analogs as antiplasmodial agents, cytotoxicity and docking studies” (Bioorg Med Chem, 2017).

Series [1] deals with Plasmodium falciparum. In words: Inhibition of trophozoite stage of Plasmodium falciparum DHFR assessed as reduction in NADPH depletion at 50 uM incubated for 30 mins followed by NADPH addition measured for 30 mins at 15 secs interval by UV/Vis spectrophotometric analysis. In short, it runs like this: (§1)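 Soluble extract from saponin-isolated trophozoites (culture at 15-16% parasitaemia), freeze-thaw, sonication, centrifugation; protein by Bradford. 500 µg extract in 1 ml assay buffer with inhibitor or 0.05% DMSO, 30 min room temperature, spun to remove precipitate; 60 µM NADPH and 50 µM DHA added, A340 decrease read every 15 s for 30 min; slope by linear regression as percent of control, representative experiment.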

Series [2] concerns Plasmodium falciparum. Description: Antiplasmodial activity against pyrimethamine-resistant Plasmodium falciparum Dd2 infected in human erythrocytes incubated for 50 hrs by SYBR green 1 dye based fluorescence assay. It counts as functional, cell-based. To be noted: Dd2, 50 h. In a few lines: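 Ring-stage sorbitol-synchronised parasites in RPMI 1640 with 10% human serum, 1% ring parasitaemia, 2% final haematocrit; compounds from DMSO stocks in 2-fold serial dilution; 37°C, 5% O2/5% CO2/90% N2, 50 h; lysis buffer with SYBR Green 1, fluorescence Ex 485/Em 530; chloroquine (500 nM) background subtracted, normalised to DMSO (0.05%) wells; nonlinear regression IC50; two independent experiments in duplicate.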

The test system of series [3] is Plasmodium falciparum. In words: Antiplasmodial activity against pyrimethamine-sensitive Plasmodium falciparum 3D7 infected in human erythrocytes incubated for 50 hrs by SYBR green 1 dye based fluorescence assay. It counts as functional, cell-based. The note with it: 3D7, 50 h. In a few lines: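 Parasites cultured in RPMI 1640 with 10% human serum, erythrocytes at 2% haematocrit, 37°C, 5% O2/5% CO2/90% N2; sorbitol-synchronized rings. DMSO stocks serially 2-fold diluted; 1% ring-infected erythrocytes at 4% haematocrit, 50 h. SYBR Green 1 lysis buffer, fluorescence Ex 485/Em 530; chloroquine (500 nM) background subtracted, normalized to DMSO (0.05%), nonlinear regression IC50; two independent experiments in duplicate.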

Series [4] can be described thus: Cytotoxicity against HEK293 cells assessed as decrease in cell viability at 100 uM after 48 hrs by MTT assay. The note with it: human, hek293, 48 h. The series is classed as toxicity, cell-based. In short, it runs like this:
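HEK-293 in MEM with 10% FBS, seeded 10,000 cells/well, 24 h at 37°C, 5% CO2; treated 1–100 µM in triplicate with DMSO control and doxorubicin reference, 48 h. MTT added 1 h, dried, DMSO dissolved, absorbance 562 nm; IC50 as 50% absorbance reduction versus control, mean ± SD of three independent experiments.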

Series [5] concerns Plasmodium falciparum. Description: Inhibition of trophozoite stage of Plasmodium falciparum DHFR assessed as reduction in NADPH depletion at 25 uM incubated for 30 mins followed by NADPH addition measured for 30 mins at 15 secs interval by UV/Vis spectrophotometric analysis. In a few lines:
as §1

In series [6] the test system is Plasmodium falciparum. Description: Potency index, ratio of pyrimethamine IC50 to compound IC50 for pyrimethamine-resistant Plasmodium falciparum Dd2 infected in human erythrocytes. The series is classed as functional.

SMILES strings stand for the structures. pIC50: −log10 of the molar value.

With `CCc1nc(N)nc(N)c1-c1ccc(Cl)cc1` [PYRIMETHAMINE], the inhibition in the series on Plasmodium falciparum [1] amounted to 25%. The negative logarithm of the IC50 (pIC50) is 4.47 with Plasmodium falciparum [2] and 7.33 with Plasmodium falciparum [3].

Turning to `c1ccc2cc(OCc3cn(C4CCCC4)nn3)ccc2c1`, the Activity result in series [4] was “Non-Toxic”. The compound further had a pIC50 in the series on Plasmodium falciparum [3] of 4.41.

With `C=CCn1cc(COc2ccc3cc(Br)ccc3c2)nn1`, the Activity entry in series [4] was “Non-Toxic”. The compound also had a negative-log IC50 (pIC50) with Plasmodium falciparum [3] of 4.67. The inhibition in the series on Plasmodium falciparum [5] was 13%.

Take `CCCn1cc(COc2ccc3ccccc3c2)nn1`: the Activity entry in series [4] is “Non-Toxic”. The pIC50 in the series with Plasmodium falciparum [3] was 4.26.

Take `CC(C)Cn1cc(COc2ccc3ccccc3c2)nn1`: in series [4], the Activity result is reported as “Non-Toxic”. Also, in the series with Plasmodium falciparum [3], the pIC50 was 4.21.

For `CCn1cc(COc2ccc3ccccc3c2)nn1`, in series [4], the Activity result was “Non-Toxic”. This compound gave a negative logarithm of the IC50 (pIC50) in the series on Plasmodium falciparum [3] of 4.01.

For `CCCn1cc(COc2ccc3cc(Br)ccc3c2)nn1`, the pIC50 was 4.43 with Plasmodium falciparum [2] and 4.66 in the series on Plasmodium falciparum [3]. Moreover, the Activity result in series [4] is given as “Non-Toxic”.

As to `CCCCCn1cc(COc2ccc3ccccc3c2)nn1`, in series [4], the Activity result is “Non-Toxic”. For the same compound, the pIC50 in the series with Plasmodium falciparum [3] is 4.33.

In the case of `O=C(O)CC[C@H](NC(=O)c1ccc(-n2cc(COc3ccc4cc(Br)ccc4c3)nn2)cc1)C(=O)O`, the Activity entry in series [4] is recorded as “Non-Toxic”. Also, in the series on Plasmodium falciparum [3], the pIC50 is 4.38.

As for `CC(C)Cn1cc(COc2ccc3cc(Br)ccc3c2)nn1`, in the series with Plasmodium falciparum [6], the “Ratio IC50” value is recorded as 3. Further, the pIC50 with Plasmodium falciparum [2] is 4.51; with Plasmodium falciparum [3], 4.71. In addition, in series [4], the Activity entry is listed as “Non-Toxic”. In the series with Plasmodium falciparum [5], the inhibition turned out to be 41%.

Turning to `CC(C)n1cc(COc2ccc3cc(Br)ccc3c2)nn1`, in the series with Plasmodium falciparum [6], the “Ratio IC50” value is recorded as 3. Further, the pIC50 is 4.62 in the series on Plasmodium falciparum [2] and 4.68 in the series with Plasmodium falciparum [3]. Moreover, in series [4], the Activity result is “Non-Toxic”.

Turning to `CCn1cc(COc2ccc3cc(Br)ccc3c2)nn1`, the results for the pIC50 with Plasmodium falciparum [2] and in the series on Plasmodium falciparum [3] were 4.47 and 4.63, respectively. In series [4], the Activity entry is reported as “Non-Toxic”.

As to `O=[N+]([O-])c1ccc(Cn2cc(COc3ccc4ccccc4c3)nn2)cc1`, the figures for the pIC50 in the series on Plasmodium falciparum [2] and in the series with Plasmodium falciparum [3] were 4.38 and 4.40, respectively. For the same compound, the Activity entry in series [4] was “Non-Toxic”.

Turning to `O=[N+]([O-])c1ccc(Cn2cc(COc3ccc4cc(Br)ccc4c3)nn2)cc1`, the “Ratio IC50” value in the series with Plasmodium falciparum [6] came out at 3. Moreover, the values for the pIC50 in the series with Plasmodium falciparum [2] and in the series on Plasmodium falciparum [3] were 4.87 and 4.83, respectively. In series [4], the Activity result is given as “Non-Toxic”.

For `CC(C)n1cc(COc2ccc3ccccc3c2)nn1`, the Activity result in series [4] is recorded as “Non-Toxic”. In the series on Plasmodium falciparum [3], this compound showed a negative-log IC50 (pIC50) of 4.36.

As to `c1ccc2cc(OCc3cn(CCN4CCOCC4)nn3)ccc2c1`, the Activity result in series [4] is listed as “Non-Toxic”. Also, the pIC50 in the series with Plasmodium falciparum [3] was 4.10.

Turning to `Brc1ccc2cc(OCc3cn(C4CCCC4)nn3)ccc2c1`, in series [4], the Activity entry is recorded as “Non-Toxic”. For the same compound, the pIC50 in the series with Plasmodium falciparum [3] was 4.56.

On to `C=CCn1cc(COc2ccc3ccccc3c2)nn1`, for which the Activity result in series [4] is on record as “Non-Toxic”. In the series with Plasmodium falciparum [3], the pIC50 is 4.31.

Take `CCCCCn1cc(COc2ccc3cc(Br)ccc3c2)nn1`: the Activity entry in series [4] is “Non-Toxic”. For the same compound, the negative logarithm of the IC50 (pIC50) with Plasmodium falciparum [3] was 4.58.
